According to ChEMBL document CHEMBL4007470, “Discovery of a 2'-fluoro-2'-C-methyl C-nucleotide HCV polymerase inhibitor and a phosphoramidate prodrug with favorable properties” (Bioorg Med Chem Lett, 2017):
Blank lines part the entries; values can stand above or below the compound they belong to.

Legend:
Hepatitis C virus [1] = assay: Antiviral activity against HCV genotype 1b infected in human HuH7 cells by luciferase reporter gene assay; assay type: functional, cell-based, Hepacivirus hominis; settings: Hepatitis C virus, genotype 1b, Huh-7
Method in brief: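 Luciferase-reporter genotype 1b subgenomic replicon in Huh-7 cells; EC50 is concentration giving 50% inhibition. Values are averages of at least three repeats.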

[2] = Half life in human plasma at 2 uM by LC-MS/MS analysis; assay type: ADME, cell-free
Method in brief: (§1)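 Compound at 2 μM incubated in plasma at 37 °C for up to 4 h. Aliquots quenched with 9 volumes of acetonitrile containing internal standard, then centrifuged. Supernatant analysed by LC-MS/MS.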

[3] = Half life in hamster intestinal S9 fractions at 2 uM by LC-MS/MS analysis; assay type: ADME, Intestine; settings: cricetinae, intestinal S9 fractions
[4] = Hepatic extraction in human liver S9 fractions at 2 uM by LC-MS/MS analysis; assay type: ADME; settings: liver S9 fractions, read-out: ERH
Method in brief: (§2)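 Compound at 2 μM incubated with S9 fractions at 37 °C for 90 min with NADPH and UDPGA. Quenched with aqueous acetonitrile/methanol containing internal standard and analysed by LC-MS/MS. Half-life from an exponential fit assuming first-order kinetics. Hepatic extraction predicted from half-life using the well-stirred model.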

Hepatitis C virus [5] = assay: Antiviral activity against HCV genotype 4a infected in human HuH7 cells by luciferase reporter gene assay; assay type: functional, cell-based, Hepacivirus hominis; settings: Hepatitis C virus, genotype 4a, Huh-7
[6] = Half life in hamster plasma at 2 uM by LC-MS/MS analysis; assay type: ADME, cell-free; settings: cricetinae; method in brief: as §1
[7] = Half life in human intestinal S9 fractions at 2 uM by LC-MS/MS analysis; assay type: ADME, Intestine; method in brief: as §2
[8] = Hepatic extraction in hamster liver S9 fractions at 2 uM by LC-MS/MS analysis; assay type: ADME; settings: cricetinae, liver S9 fractions; read-out: ERH; method in brief: as §2
Hepatitis C virus [9] = assay: Antiviral activity against HCV genotype 1a infected in human HuH7 cells by luciferase reporter gene assay; assay type: functional, cell-based, Hepacivirus hominis, subtype 1a; settings: Hepatitis C virus, subtype 1a, Huh-7

SMILES: CCOC(=O)C1(NP(=O)(OC[C@H]2O[C@@H](c3cnc4c(N)ncnn34)[C@](C)(F)[C@@H]2O)Oc2ccccc2)CCC1 (stereo not given in full)
EC50 (Hepatitis C virus [1]): 0.66 µM | half-life at 2 µM [2]: 11.1 h | half-life at 2 µM [3]: 1.17 h | hepatic extraction ratio at 2 µM [4]: 0.88 | EC50 (Hepatitis C virus [5]): 0.14 µM | half-life at 2 µM [6]: 7 h | half-life at 2 µM [7]: 2.92 h | hepatic extraction ratio at 2 µM [8]: 0.91 | EC50 (Hepatitis C virus [9]): 0.33 µM

SMILES: CCOC(=O)C1(NP(=O)(OC[C@H]2O[C@@H](c3cnc4c(N)ncnn34)[C@](C)(F)[C@@H]2O)Oc2ccccc2)CCCC1 (stereo not given in full)
EC50 (Hepatitis C virus [1]): 2 µM | EC50 (Hepatitis C virus [5]): 0.38 µM | EC50 (Hepatitis C virus [9]): 1 µM

SMILES: CC(C)OC(=O)C1(NP(=O)(OC[C@H]2O[C@@H](c3cnc4c(N)ncnn34)[C@](C)(F)[C@@H]2O)Oc2ccccc2)CCCCC1 (stereo not given in full)
EC50 (Hepatitis C virus [1]): 83.7 µM | EC50 (Hepatitis C virus [9]): 68.3 µM

SMILES: CC[C@@H](C)OC(=O)C1(NP(=O)(OC[C@H]2O[C@@H](c3cnc4c(N)ncnn34)[C@](C)(F)[C@@H]2O)Oc2ccccc2)CCC1 (stereo not given in full)
EC50 (Hepatitis C virus [1]): > 88 µM | EC50 (Hepatitis C virus [5]): 0.35 µM | EC50 (Hepatitis C virus [9]): 6.4 µM

SMILES: CC(C)OC(=O)C1(NP(=O)(OC[C@H]2O[C@@H](c3cnc4c(N)ncnn34)[C@](C)(F)[C@@H]2O)Oc2ccccc2)CCCC1 (stereo not given in full)
EC50 (Hepatitis C virus [1]): 51.6 µM | EC50 (Hepatitis C virus [5]): 3.9 µM | EC50 (Hepatitis C virus [9]): 11.3 µM

SMILES: CC(C)C[C@H](NP(=O)(OC[C@H]1O[C@@H](c2ccc3c(N)ncnn23)[C@](C)(F)[C@@H]1O)Oc1ccccc1)C(=O)OC(C)C (stereo not given in full)
EC50 (Hepatitis C virus [1]): 0.69 µM | EC50 (Hepatitis C virus [5]): 0.59 µM | EC50 (Hepatitis C virus [9]): 0.74 µM

SMILES: CCOC(=O)[C@H](Cc1ccccc1)NP(=O)(OC[C@H]1O[C@@H](c2cnc3c(N)ncnn23)[C@](C)(F)[C@@H]1O)Oc1ccccc1 (stereo not given in full)
EC50 (Hepatitis C virus [1]): 2.2 µM | EC50 (Hepatitis C virus [9]): 1.7 µM

More lines, now with the values ahead:

EC50 (Hepatitis C virus [1]): 20.3 µM | EC50 (Hepatitis C virus [5]): 4.3 µM | EC50 (Hepatitis C virus [9]): 6.2 µM
SMILES: CC(C)(C)COC(=O)C(C)(C)NP(=O)(OC[C@H]1O[C@@H](c2cnc3c(N)ncnn23)[C@](C)(F)[C@@H]1O)Oc1ccccc1 (stereo not given in full)

EC50 (Hepatitis C virus [1]): 0.67 µM | EC50 (Hepatitis C virus [5]): 0.46 µM | EC50 (Hepatitis C virus [9]): 0.81 µM
SMILES: CC[C@H](C)OC(=O)[C@H](C)NP(=O)(OC[C@H]1O[C@@H](c2cnc3c(N)ncnn23)[C@](C)(F)[C@@H]1O)Oc1ccccc1 (stereo not given in full)

EC50 (Hepatitis C virus [1]): 37.6 µM | EC50 (Hepatitis C virus [5]): 11.2 µM | EC50 (Hepatitis C virus [9]): 35.2 µM
SMILES: CCOC(=O)[C@@H](NP(=O)(OC[C@H]1O[C@@H](c2cnc3c(N)ncnn23)[C@](C)(F)[C@@H]1O)Oc1ccccc1)C(C)C (stereo not given in full)

EC50 (Hepatitis C virus [1]): 8.6 µM | EC50 (Hepatitis C virus [5]): 2.3 µM | EC50 (Hepatitis C virus [9]): 3.3 µM
SMILES: CCOC(=O)C[C@H](NP(=O)(OC[C@H]1O[C@@H](c2cnc3c(N)ncnn23)[C@](C)(F)[C@@H]1O)Oc1ccccc1)C(=O)OCC (stereo not given in full)

EC50 (Hepatitis C virus [1]): 0.65 µM | EC50 (Hepatitis C virus [5]): 0.27 µM | EC50 (Hepatitis C virus [9]): 0.39 µM
SMILES: CCC[C@H](NP(=O)(OC[C@H]1O[C@@H](c2cnc3c(N)ncnn23)[C@](C)(F)[C@@H]1O)Oc1ccccc1)C(=O)OCC (stereo not given in full)

EC50 (Hepatitis C virus [1]): > 88 µM | EC50 (Hepatitis C virus [5]): > 88 µM | EC50 (Hepatitis C virus [9]): > 88 µM
SMILES: CCOC(=O)[C@@H](NP(=O)(OC[C@H]1O[C@@H](c2cnc3c(N)ncnn23)[C@](C)(F)[C@@H]1O)Oc1ccccc1)C(C)(C)C (stereo not given in full)

EC50 (Hepatitis C virus [1]): 0.8 µM | half-life at 2 µM [2]: 7.68 h | half-life at 2 µM [3]: 1.67 h | hepatic extraction ratio at 2 µM [4]: 0.62 | EC50 (Hepatitis C virus [5]): 0.15 µM | half-life at 2 µM [6]: 8.3 h | half-life at 2 µM [7]: 2.15 h | hepatic extraction ratio at 2 µM [8]: 0.83 | EC50 (Hepatitis C virus [9]): 0.59 µM
SMILES: CCOC(=O)C(C)(C)NP(=O)(OC[C@H]1O[C@@H](c2cnc3c(N)ncnn23)[C@](C)(F)[C@@H]1O)Oc1ccccc1 (stereo not given in full)

EC50 (Hepatitis C virus [1]): > 88 µM | EC50 (Hepatitis C virus [5]): 77.8 µM | EC50 (Hepatitis C virus [9]): 72.4 µM
SMILES: CC(C)(C)COC(=O)C1(NP(=O)(OC[C@H]2O[C@@H](c3cnc4c(N)ncnn34)[C@](C)(F)[C@@H]2O)Oc2ccccc2)CCC1 (stereo not given in full)
